Measured values: ChEMBL document CHEMBL1649286, “ACHN-490, a neoglycoside with potent in vitro activity against multidrug-resistant Klebsiella pneumoniae isolates” (2009)
Converted amounts (≈) assume the structure as drawn.

Legend:
Type in all cases: functional
Klebsiella pneumoniae [1] = assay: Antimicrobial activity against multidrug-resistant Klebsiella pneumoniae isolates by microdilution method
Procedure, shortened: (§1)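 Broth microdilution MICs following CLSI, in cation-adjusted Mueller-Hinton broth, using custom-made panels that include piperacillin-tazobactam. Tested against 102 multidrug-resistant clinical Klebsiella pneumoniae isolates, a subset of 25 of which produce KPC carbapenemase. Cephalosporin-clavulanate combinations use clavulanate at a constant 4 mg/liter. Susceptible and resistant categories are assigned by CLSI criteria.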

Klebsiella pneumoniae [2] = assay: Antimicrobial activity against beta lactamase KPC-producing Klebsiella pneumoniae isolates by microdilution method
Procedure, shortened: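 Broth microdilution MICs following CLSI, in cation-adjusted Mueller-Hinton broth, using custom-made panels that include piperacillin-tazobactam. Cephalosporin-clavulanate combinations use clavulanate at a constant 4 mg/liter. Susceptible and resistant categories are assigned by CLSI criteria.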

Klebsiella pneumoniae [3] = assay: Antimicrobial activity against multidrug-resistant Klebsiella pneumoniae isolates assessed as susceptible isolates by microdilution method; procedure, shortened: as §1
Klebsiella pneumoniae [4] = assay: Antimicrobial activity against beta lactamase KPC-producing Klebsiella pneumoniae isolates assessed as susceptible isolates by microdilution method
Procedure, shortened: (§2)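 Broth microdilution in cation-adjusted Mueller-Hinton broth following CLSI criteria, using customized panels that included piperacillin-tazobactam. MICs were read as the endpoint, and susceptibility was categorized by CLSI criteria.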

Klebsiella pneumoniae [5] = assay: Antimicrobial activity against multidrug-resistant Klebsiella pneumoniae isolates assessed as resistance isolates by microdilution method; procedure, shortened: as §1
Klebsiella pneumoniae [6] = assay: Antimicrobial activity against beta lactamase KPC-producing Klebsiella pneumoniae isolates assessed as resistance isolates by microdilution method; procedure, shortened: as §1
Klebsiella pneumoniae [7] = assay: Antimicrobial activity against beta lactamase KPC-producing Klebsiella pneumoniae isolates by microdilution method in presence of beta-lactamase inhibitor Tazobactam
Procedure, shortened: as §2, with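 “piperacillin-tazobactam. The 25 clinical KPC-producing K. pneumoniae isolates belong to a set of 102 multidrug-resistant strains.” for “piperacillin-tazobactam.”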

Klebsiella pneumoniae [8] = assay: Antimicrobial activity against multidrug-resistant Klebsiella pneumoniae isolates assessed as susceptible isolates by microdilution method in presence of beta-lactamase inhibitor Tazobactam; procedure, shortened: as §1
Klebsiella pneumoniae [9] = assay: Antimicrobial activity against beta lactamase KPC-producing Klebsiella pneumoniae isolates assessed as susceptible isolates by microdilution method in presence of beta-lactamase inhibitor Tazobactam
Procedure, shortened: as §2, with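 “piperacillin-tazobactam. The 25 clinical KPC-producing K. pneumoniae isolates belong to a set of 102 multidrug-resistant strains.” for “piperacillin-tazobactam.”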

Escherichia coli = assay: Antimicrobial activity against Escherichia coli ATCC 25922 by microdilution method
Pseudomonas aeruginosa = assay: Antimicrobial activity against Pseudomonas aeruginosa ATCC 27853 by microdilution method
Klebsiella pneumoniae [10] = assay: Antimicrobial activity against Klebsiella pneumoniae ATCC 700603 by microdilution method

Molecule	MIC50 (Klebsiella pneumoniae [1]) [µg/mL]	MIC90 (Klebsiella pneumoniae [1]) [µg/mL]	MIC50 (Klebsiella pneumoniae [2]) [µg/mL]	MIC90 (Klebsiella pneumoniae [2]) [µg/mL]	Activity (Klebsiella pneumoniae [3]) [%]	Activity (Klebsiella pneumoniae [4]) [%]	Activity (Klebsiella pneumoniae [5]) [%]	Activity (Klebsiella pneumoniae [6]) [%]	MIC50 (Klebsiella pneumoniae [7]) [µg/mL]	MIC90 (Klebsiella pneumoniae [7]) [µg/mL]	Activity (Klebsiella pneumoniae [8]) [%]	Activity (Klebsiella pneumoniae [9]) [%]	MIC (Escherichia coli) [µg/mL]	MIC (Pseudomonas aeruginosa) [µg/mL]	MIC (Klebsiella pneumoniae [10]) [µg/mL]
NCC[C@H](O)C(=O)N[C@@H]1C[C@H](N)[C@@H](O[C@H]2O[C@H](CN)[C@@H](O)[C@H](O)[C@H]2O)[C@H](O)[C@H]1O[C@H]1O[C@H](CO)[C@@H](O)[C@H](N)[C@H]1O [AMIKACIN]	2 (≈ 3.42 µM)	32 (≈ 54.6 µM)	32 (≈ 54.6 µM)	32 (≈ 54.6 µM)	78.4	48	4.9	0							
CN(C)c1cc(NC(=O)CNC(C)(C)C)c(O)c2c1C[C@H]1C[C@H]3[C@H](N(C)C)C(O)=C(C(N)=O)C(=O)[C@@]3(O)C(O)=C1C2=O [TIGECYCLINE]	1 (≈ 1.71 µM)	2 (≈ 3.41 µM)	1 (≈ 1.71 µM)	2 (≈ 3.41 µM)	90.2	96									
C[C@@H](O)[C@H]1C(=O)N2C(C(=O)O)=C(SCCNC=N)C[C@H]12 [IMIPENEM ANHYDROUS]	0.5 (≈ 1.67 µM)	8 (≈ 26.7 µM)	8 (≈ 26.7 µM)	> 16	75.5	12									
GENTAMICIN	8	> 64	8	16	25.5	44	39.2	12							
NC[C@H]1O[C@H](O[C@H]2[C@H](O)[C@@H](O[C@H]3O[C@H](CO)[C@@H](O)[C@H](N)[C@H]3O)[C@H](N)C[C@@H]2N)[C@H](N)C[C@@H]1O [TOBRAMYCIN]	32 (≈ 68.4 µM)		32 (≈ 68.4 µM)	≥ 64	10.8	8	76.5	92							
CCN1CCN(C(=O)N[C@@H](C(=O)N[C@@H]2C(=O)N3[C@@H]2SC(C)(C)[C@@H]3C(=O)O)c2ccccc2)C(=O)C1=O [PIPERACILLIN]									> 64	> 64	38.2	0			
NC[C@@H]1O[C@H](O[C@H]2[C@@H](O)[C@H](O[C@@H]3[C@@H](O)[C@H](N)C[C@H](N)[C@H]3O[C@H]3O[C@H](CN)[C@@H](O)[C@H](O)[C@H]3N)O[C@@H]2CO)[C@H](N)[C@@H](O)[C@@H]1O [FRAMYCETIN]	2 (≈ 3.25 µM)	32 (≈ 52.1 µM)	2 (≈ 3.25 µM)	32 (≈ 52.1 µM)											
NCC[C@H](O)C(=O)N[C@@H]1C[C@H](N)[C@@H](O[C@H]2O[C@H](CN)CC[C@H]2N)[C@H](O)[C@H]1O[C@H]1O[C@H](CO)[C@@H](O)[C@H](N)[C@H]1O [ARBEKACIN]	4 (≈ 7.24 µM)	16 (≈ 29 µM)	8 (≈ 14.5 µM)	16 (≈ 29 µM)											
CN[C@@H]1[C@@H](O)[C@@H](O[C@@H]2[C@@H](O)[C@H](O[C@H]3OC(CNCCO)=CC[C@H]3N)[C@@H](N)C[C@H]2NC(=O)[C@@H](O)CCN)OC[C@]1(C)O [PLAZOMICIN]	0.5 (≈ 0.844 µM)	1 (≈ 1.69 µM)	0.5 (≈ 0.844 µM)	1 (≈ 1.69 µM)									0.5 (≈ 0.844 µM)	4 (≈ 6.75 µM)	0.25 (≈ 0.422 µM)
CC(C)(O/N=C(\C(=O)N[C@@H]1C(=O)N2C(C(=O)[O-])=C(C[n+]3ccccc3)CS[C@H]12)c1csc(N)n1)C(=O)O [CEFTAZIDIME]	> 32	> 32	> 32	> 32	9.8	0									
